One assay concerns the target T1, Thromboxane A2 receptor (Homo sapiens) (UniProt P21731).
T1 sequence (whole entry): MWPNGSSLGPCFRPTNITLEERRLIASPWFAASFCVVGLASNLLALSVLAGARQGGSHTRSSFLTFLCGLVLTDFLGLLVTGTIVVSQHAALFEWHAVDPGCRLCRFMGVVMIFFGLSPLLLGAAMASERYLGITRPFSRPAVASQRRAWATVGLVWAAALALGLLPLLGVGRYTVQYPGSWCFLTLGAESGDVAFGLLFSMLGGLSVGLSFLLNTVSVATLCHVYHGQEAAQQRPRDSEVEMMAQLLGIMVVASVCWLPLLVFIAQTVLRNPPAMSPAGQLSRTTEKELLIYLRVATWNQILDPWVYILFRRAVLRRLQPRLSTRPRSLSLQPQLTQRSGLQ
The assay is described as follows: In vitro for percent inhibition against TXA2 / PGH-2 receptor using [125I]PTA-OH in human platelets at 10 e-5 M. The procedure, abridged:
(§1)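 Washed human platelets from volunteer blood drawn into EDTA 5 mM and indomethacin 20 µM (final); PRP at 200 g, pellet at 2000 g. 5 × 10^7 platelets incubated 30 min at 37 °C with 0.1 nM [125I]PTA-OH in Tris/NaCl/dextrose/indomethacin buffer, pH 7.4. Screening at 10^-7 and 10^-5 M. Filtration, gamma counting. Nonspecific binding set by a tetrahydrocarbazole-acetic acid antagonist. Triplicate.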
In general, inhibition refers to the percentage by which the read-out fell short of the control. Low readings indicate a response near the control, high ones a response far below the control. In turn, `CCC(C)(CC(=O)O)Cc1nc2ccccc2n1Cc1ccc(Cl)cc1` (centres undefined) registered an inhibition of 100%.
`CSc1ccc(Cn2c(CC(C)(C)CC(=O)O)nc3cc(F)ccc32)cc1` gave an inhibition of 100%.
The same measure, in the same setting: to `COc1ccc(Cn2c(CC(C)(C)CC(=O)O)nc3cc(Cl)ccc32)cc1` belongs 100%; to `O=C(O)CCCSc1nc2cc(Cl)cnc2n1Cc1ccc(Cl)cc1`, 39%.
`CC(C)(CC(N)=O)Cc1nc2ccccc2n1Cc1ccc(Cl)cc1` gave an inhibition of 90%.
Molecule `CC(C)(CC#N)Cc1nc2ccccc2n1Cc1ccc(Cl)cc1` showed an inhibition of 0%.
In turn, `CSc1ccc(Cn2c(CC(C)(C)CC(=O)O)nc3cc(Cl)ccc32)cc1` gave an inhibition of 89%.
Same read-out and setting: for `O=C(O)CCc1nc2cc(F)ccc2n1Cc1ccc(Cl)cc1` the value was 64%; for `CC(C)(CC(=O)O)Cc1nc2ccccc2n1Cc1cccc(C(F)(F)F)c1`, 100%.
`CC(C)(Sc1nc2cc(Cl)cnc2n1Cc1ccc(Cl)cc1)C(=O)O` registered an inhibition of 100%.
With `CC(C)(CC(=O)O)Cc1nc2cc(Cl)c(Cl)cc2n1Cc1ccc(Cl)cc1`, the inhibition was found to be 100%.
Molecule `O=C(O)CC1CCCc2c1n(Cc1ccc(Cl)cc1)c1ccc(F)cc21` (centres undefined) had an inhibition of 100%.
`CC(C)(Sc1nc2cc(F)ccc2n1Cc1ccc(Cl)cc1)C(=O)O` came in with an inhibition of 83%.
In turn, `O=C(O)CCCSc1nc2cc(F)ccc2n1Cc1ccc(Cl)cc1` came in with an inhibition of 93%.
In turn, `CC(C)(CC(=O)O)Cc1nc2cc(Cl)ccc2n1Cc1ccc(S(C)(=O)=O)cc1` registered an inhibition of 82%.
Turning to `O=C(O)CCCCSc1nc2cc(F)ccc2n1Cc1ccc(Cl)cc1`, the inhibition was found to be 100%.
The same measure, in the same setting: to `COc1ccc2c(c1)nc(CC(C)(C)CC(=O)O)n2Cc1ccc(Cl)cc1` belongs 100%.
In turn, `CC(C)(CC(=O)O)Cc1nc2cc(Cl)ccc2n1Cc1ccc(Cl)cc1` returned an inhibition of 99%.
In turn, `CC(C)(CC(=O)O)Cc1nc2ccccc2n1Cc1ccc(Br)cc1` came in with an inhibition of 96%.
As to `CC(C)(CC(=O)O)Cc1nc2cc(F)ccc2n1Cc1ccc(Cl)cc1F`, the inhibition worked out at 77%.
The molecule `CC(C)(CC(=O)O)Cc1nc2cc(Cl)ccc2n1Cc1ccc(Cl)cc1F` showed an inhibition of 87%.
Consider `CC(C)(CC(=O)O)Cc1nc2cc(Br)ccc2n1Cc1ccc(Cl)cc1`, for which the inhibition amounted to 67%.
As to `CCC(CC)(CC(=O)O)Cc1nc2ccccc2n1Cc1ccc(Cl)cc1`, the inhibition is 97%.
The molecule `CC(C)(CC(=O)O)Cc1nc2cc(Cl)ccc2n1Cc1ccc(Cl)c(Cl)c1` gave an inhibition of 92%.
`CC(C)(CC(=O)O)Cc1nc2cc(F)ccc2n1Cc1ccc(S(C)(=O)=O)cc1` displayed an inhibition of 100%.
In turn, `COc1ccc(Cn2c(CC(C)(C)CC(=O)O)nc3ccccc32)cc1` returned an inhibition of 100%.
With `CC(C)(CC(=O)O)Cc1nc2cc(Cl)ccc2n1Cc1ccc(Br)cc1`, the inhibition is 100%.
`O=C(O)CCCSc1nc2cccnc2n1Cc1ccc(Cl)cc1` yielded an inhibition of 64%.

Another assay addresses T1, Thromboxane A2 receptor (Homo sapiens). The assay is described as follows: Tested in vitro for percent inhibition against TXA2 / PGH-2 receptor using [125I]PTA-OH in human platelets at 10 e-7 M. In outline:
as §1
As for `CCC(C)(CC(=O)O)Cc1nc2ccccc2n1Cc1ccc(Cl)cc1` (centres undefined), the inhibition is 57%.
On the same count and under the same terms, for `CSc1ccc(Cn2c(CC(C)(C)CC(=O)O)nc3cc(F)ccc32)cc1` the value was 100%; for `COc1ccc(Cn2c(CC(C)(C)CC(=O)O)nc3cc(Cl)ccc32)cc1`, 95%; for `O=C(O)CCCSc1nc2cc(Cl)cnc2n1Cc1ccc(Cl)cc1`, 6%.
For the molecule `CC(C)(CC(N)=O)Cc1nc2ccccc2n1Cc1ccc(Cl)cc1`, the inhibition was 7%.
Turning to `CC(C)(CC#N)Cc1nc2ccccc2n1Cc1ccc(Cl)cc1`, the inhibition was found to be 0%.
For the molecule `CSc1ccc(Cn2c(CC(C)(C)CC(=O)O)nc3cc(Cl)ccc32)cc1`, the inhibition was 87%.
For the molecule `O=C(O)CCc1nc2cc(F)ccc2n1Cc1ccc(Cl)cc1`, the inhibition was determined as 0%.
Regarding `CC(C)(CC(=O)O)Cc1nc2ccccc2n1Cc1cccc(C(F)(F)F)c1`, the inhibition worked out at 49%.
For `CC(C)(Sc1nc2cc(Cl)cnc2n1Cc1ccc(Cl)cc1)C(=O)O`, the inhibition amounted to 30%.
Still for that read-out and setting: for `CC(C)(CC(=O)O)Cc1nc2cc(Cl)c(Cl)cc2n1Cc1ccc(Cl)cc1` the value was 14%.
Same read-out and setting: for `O=C(O)CC1CCCc2c1n(Cc1ccc(Cl)cc1)c1ccc(F)cc21` (centres undefined) the value was 100%.
`CC(C)(Sc1nc2cc(F)ccc2n1Cc1ccc(Cl)cc1)C(=O)O` showed an inhibition of 3%.
As for `O=C(O)CCCSc1nc2cc(F)ccc2n1Cc1ccc(Cl)cc1`, the inhibition came to 8%.
Consider `CC(C)(CC(=O)O)Cc1nc2cc(Cl)ccc2n1Cc1ccc(S(C)(=O)=O)cc1`, for which the inhibition amounted to 69%.
In the case of `O=C(O)CCCCSc1nc2cc(F)ccc2n1Cc1ccc(Cl)cc1`, the inhibition was determined as 28%.
Still for that read-out and setting: to `COc1ccc2c(c1)nc(CC(C)(C)CC(=O)O)n2Cc1ccc(Cl)cc1` belongs 44%; to `CC(C)(CC(=O)O)Cc1nc2cc(Cl)ccc2n1Cc1ccc(Cl)cc1`, 74%; to `CC(C)(CC(=O)O)Cc1nc2ccccc2n1Cc1ccc(Br)cc1`, 86%.
With `CC(C)(CC(=O)O)Cc1nc2cc(F)ccc2n1Cc1ccc(Cl)cc1F`, the inhibition came out at 58%.
The molecule `CC(C)(CC(=O)O)Cc1nc2cc(Cl)ccc2n1Cc1ccc(Cl)cc1F` had an inhibition of 77%.
Molecule `CC(C)(CC(=O)O)Cc1nc2cc(Br)ccc2n1Cc1ccc(Cl)cc1` registered an inhibition of 38%.
Consider `CCC(CC)(CC(=O)O)Cc1nc2ccccc2n1Cc1ccc(Cl)cc1`, for which the inhibition was determined as 35%.
The molecule `CC(C)(CC(=O)O)Cc1nc2cc(Cl)ccc2n1Cc1ccc(Cl)c(Cl)c1` yielded an inhibition of 71%.
Same read-out and setting: for `CC(C)(CC(=O)O)Cc1nc2cc(F)ccc2n1Cc1ccc(S(C)(=O)=O)cc1` the value was 100%; for `COc1ccc(Cn2c(CC(C)(C)CC(=O)O)nc3ccccc32)cc1`, 89%; for `CC(C)(CC(=O)O)Cc1nc2cc(Cl)ccc2n1Cc1ccc(Br)cc1`, 98%.
In turn, `O=C(O)CCCSc1nc2cccnc2n1Cc1ccc(Cl)cc1` registered an inhibition of 27%.

For the next assay, the target named is T2, Thromboxane A2 receptor (Homo sapiens, UniProt P21731).
T2 sequence (P21731 whole entry): T1 sequence (whole entry)
The assay is described as follows: Tested in vitro for inhibition constant against TXA2 / PGH-2 receptor using [125I]PTA-OH binding affinity to human platelets.
The Ki is the dissociation constant of the complex between target and ligand, obtained from inhibition or displacement. In turn, `COc1ccc(Cn2c(CC(C)(C)CC(=O)O)nc3cc(Cl)ccc32)cc1` came in with a Ki of 20 nM.
Regarding `CSc1ccc(Cn2c(CC(C)(C)CC(=O)O)nc3cc(Cl)ccc32)cc1`, the affinity corresponds to a Ki of 6 nM.
The same measure, in the same setting: for `O=C(O)CCc1nc2cc(F)ccc2n1Cc1ccc(Cl)cc1` the value was 5600 nM; for `O=C(O)CC1CCCc2c1n(Cc1ccc(Cl)cc1)c1ccc(F)cc21` (centres undefined), 15.3 nM; for `CC(C)(Sc1nc2cc(F)ccc2n1Cc1ccc(Cl)cc1)C(=O)O`, 670 nM.
The molecule `CC(C)(CC(=O)O)Cc1nc2ccccc2n1Cc1ccc(Br)cc1` yielded a Ki of 16 nM.
The molecule `CCC(CC)(CC(=O)O)Cc1nc2ccccc2n1Cc1ccc(Cl)cc1` had a Ki of 160 nM.
Turning to `CC(C)(CC(=O)O)Cc1nc2cc(Cl)ccc2n1Cc1ccc(Cl)c(Cl)c1`, the affinity, expressed as Ki, was 12 nM.

For the origin of these results see ChEMBL document CHEMBL1126650, “Synthesis and structure-activity relationships of novel benzimidazole and imidazo[4,5-b]pyridine acid derivatives as thromboxane A2 receptor antagonists” (J Med Chem, 1993).
